Assay results reported in ChEMBL document CHEMBL1157665, “Novel 4-thiazolidinone derivatives as potential antifungal and antibacterial drugs” (2010).
≈ marks a conversion by molar mass, not a printed value.

Experiments:
[1] = test system: Aspergillus niger; assay: Antifungal activity against Aspergillus niger ATCC 6275 after 72 hrs by serial sub-cultivation method; format: functional; settings: ATCC 6275, 72 h
Procedure, shortened: (§1)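 MFC was found by serial sub-cultivation of 2 µl into plates holding 100 µl broth per well, then incubation 72 h at 28 °C. MFC is the lowest concentration with no visible growth, taken as 99.5% killing of the original inoculum. Spore inocula came from malt agar cultures washed with 0.85% saline and 0.1% Tween 80.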

[2] = test system: Aspergillus versicolor; assay: Antifungal activity against Aspergillus versicolor ATCC 11730 after 72 hrs by serial dilution method; format: functional; settings: ATCC 11730, 72 h
Procedure, shortened: (§2)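 Fungi were kept on malt agar at 4 °C and sub-cultured monthly. Spores were washed off the agar with sterile 0.85% saline containing 0.1% Tween 80 (v/v). Modified microdilution in 96-well plates. MIC is the lowest concentration with no visible growth under the binocular microscope. Inoculum checked on malt agar for contamination and validity.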

[3] = test system: Aspergillus versicolor; assay: Antifungal activity against Aspergillus versicolor ATCC 11730 after 72 hrs by serial sub-cultivation method; format: functional; settings: ATCC 11730, 72 h; procedure, shortened: as §1
[4] = test system: Aspergillus flavus; assay: Antifungal activity against Aspergillus flavus ATCC 9643 after 72 hrs by serial dilution method; format: functional; settings: ATCC 9643, 72 h; procedure, shortened: as §2
[5] = test system: Aspergillus flavus; assay: Antifungal activity against Aspergillus flavus ATCC 9643 after 72 hrs by serial sub-cultivation method; format: functional; settings: ATCC 9643, 72 h; procedure, shortened: as §1
[6] = test system: Fulvia fulva; assay: Antifungal activity against Fulvia fulva TK 5318 after 72 hrs by serial dilution method; format: functional; settings: TK 5318, 72 h; procedure, shortened: as §2
[7] = test system: Fulvia fulva; assay: Antifungal activity against Fulvia fulva TK 5318 after 72 hrs by serial sub-cultivation method; format: functional; settings: TK 5318, 72 h; procedure, shortened: as §1
[8] = test system: Bacillus cereus; assay: Antibacterial activity against Bacillus cereus clinical isolate after 24 hrs; format: functional
Procedure, shortened: (§3)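 Broth microdilution MIC in 96-well plates. Compounds in LB broth with bacterial inoculum of 1.0 × 10^4 cfu per well, from suspensions adjusted with sterile saline to 1.0 × 10⁵ CFU/ml. Incubated 24 h at […] as printed. MIC taken as the lowest concentration with no visible growth under the binocular microscope. OD at 655 nm also read against blank. Streptomycin and ampicillin as positive controls. Duplicate, repeated three times.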

[9] = test system: Bacillus cereus; assay: Antibacterial activity against Bacillus cereus clinical isolate after 72 hrs by serial sub-cultivation method; format: functional
Procedure, shortened: (§4)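 MBC was found by serial sub-cultivation of 2 µl from the MIC wells into plates holding 100 µl broth per well, then incubation for 72 h. MBC is the lowest concentration with no visible growth, i.e. 99.5% killing of the original inoculum. Bacterial inoculum was 1.0 × 10^4 cfu per well in LB broth. Duplicate, repeated three times.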

[10] = test system: Micrococcus flavus; assay: Antibacterial activity against Micrococcus flavus ATCC 10240 after 24 hrs; format: functional; settings: ATCC 10240, 24 h; procedure, shortened: as §3
[11] = test system: Micrococcus flavus; assay: Antibacterial activity against Micrococcus flavus ATCC 10240 after 72 hrs by serial sub-cultivation method; format: functional; settings: ATCC 10240, 72 h; procedure, shortened: as §4
[12] = test system: Staphylococcus aureus; assay: Antibacterial activity against Staphylococcus aureus ATCC 6538 after 24 hrs; format: functional; settings: ATCC 6538, 24 h; procedure, shortened: as §3
[13] = test system: Staphylococcus aureus; assay: Antibacterial activity against Staphylococcus aureus ATCC 6538 after 72 hrs by serial sub-cultivation method; format: functional; settings: ATCC 6538, 72 h; procedure, shortened: as §4
[14] = test system: Escherichia coli; assay: Antibacterial activity against Escherichia coli ATCC 35210 after 24 hrs; format: functional; settings: ATCC 35210, 24 h; procedure, shortened: as §3
[15] = test system: Escherichia coli; assay: Antibacterial activity against Escherichia coli ATCC 35210 after 72 hrs by serial sub-cultivation method; format: functional; settings: ATCC 35210, 72 h; procedure, shortened: as §4
[16] = test system: Pseudomonas aeruginosa; assay: Antibacterial activity against Pseudomonas aeruginosa ATCC 27853 after 24 hrs; format: functional; settings: ATCC 27853, 24 h; procedure, shortened: as §3
[17] = test system: Pseudomonas aeruginosa; assay: Antibacterial activity against Pseudomonas aeruginosa ATCC 27853 after 72 hrs by serial sub-cultivation method; format: functional; settings: ATCC 27853, 72 h; procedure, shortened: as §4
[18] = test system: Proteus mirabilis; assay: Antibacterial activity against Proteus mirabilis after 24 hrs; format: functional; procedure, shortened: as §3
[19] = test system: Proteus mirabilis; assay: Antibacterial activity against Proteus mirabilis after 72 hrs by serial sub-cultivation method; format: functional; procedure, shortened: as §4
[20] = test system: Salmonella typhimurium; assay: Antibacterial activity against Salmonella Typhimurium ATCC 13311 after 24 hrs; format: functional, Salmonella enterica subsp. enterica serovar Typhimurium; settings: Salmonella enterica, ATCC 13311, 24 h; procedure, shortened: as §3
[21] = test system: Salmonella typhimurium; assay: Antibacterial activity against Salmonella Typhimurium ATCC 13311 after 72 hrs by serial sub-cultivation method; format: functional, Salmonella enterica subsp. enterica serovar Typhimurium; settings: Salmonella enterica, ATCC 13311, 72 h; procedure, shortened: as §4
[22] = test system: Listeria monocytogenes; assay: Antibacterial activity against Listeria monocytogenes NCTC 7973 after 24 hrs; format: functional; settings: NCTC 7973, 24 h; procedure, shortened: as §3
[23] = test system: Listeria monocytogenes; assay: Antibacterial activity against Listeria monocytogenes NCTC 7973 after 72 hrs by serial sub-cultivation method; format: functional; settings: NCTC 7973, 72 h; procedure, shortened: as §4
[24] = test system: Talaromyces funiculosus; assay: Antifungal activity against Penicillium funiculosum ATCC 36839 after 72 hrs by serial dilution method; format: functional; settings: ATCC 36839, 72 h; procedure, shortened: as §2
[25] = test system: Talaromyces funiculosus; assay: Antifungal activity against Penicillium funiculosum ATCC 36839 after 72 hrs by serial sub-cultivation method; format: functional; settings: ATCC 36839, 72 h; procedure, shortened: as §1
[26] = test system: Penicillium ochrochloron; assay: Antifungal activity against Penicillium ochrochloron ATCC 9112 after 72 hrs by serial dilution method; format: functional; settings: ATCC 9112, 72 h; procedure, shortened: as §2
[27] = test system: Penicillium ochrochloron; assay: Antifungal activity against Penicillium ochrochloron ATCC 9112 after 72 hrs by serial sub-cultivation method; format: functional; settings: ATCC 9112, 72 h; procedure, shortened: as §1
[28] = test system: Trichoderma viride; assay: Antifungal activity against Trichoderma viride IAM 5061 after 72 hrs by serial dilution method; format: functional; settings: IAM 5061, 72 h; procedure, shortened: as §2
[29] = test system: Trichoderma viride; assay: Antifungal activity against Trichoderma viride IAM 5061 after 72 hrs by serial sub-cultivation method; format: functional; settings: IAM 5061, 72 h; procedure, shortened: as §1
[30] = test system: Aspergillus niger; assay: Antifungal activity against Aspergillus niger ATCC 6275 after 72 hrs by serial dilution method; format: functional; settings: ATCC 6275, 72 h; procedure, shortened: as §2
[31] = test system: Aspergillus fumigatus; assay: Antifungal activity against Aspergillus fumigatus plant isolate after 72 hrs by serial dilution method
[32] = test system: Aspergillus fumigatus; assay: Antifungal activity against Aspergillus fumigatus plant isolate after 72 hrs by serial sub-cultivation method

Row | MIC [2] [µM] | MIC [4] [µM] | MIC [8] [µM] | MIC [10] [µM] | MIC [12] [µM] | MIC [14] [µM] | MIC [16] [µM] | MIC [18] [µM] | MIC [20] [µM] | MIC [22] [µM] | SMILES | MFC [1] [µM] | MFC [3] [µM] | MBC [9] [µM] | MBC [11] [µM] | MBC [13] [µM] | MBC [15] [µM] | MBC [17] [µM] | MBC [19] [µM] | MBC [21] [µM] | MBC [23] [µM] | other results
1 | 15.7 (≈ 7.81 µg/mL) | 10.5 (≈ 5.23 µg/mL) | 20.9 (≈ 10.4 µg/mL) | 10.5 (≈ 5.23 µg/mL) | 10.5 (≈ 5.23 µg/mL) | 20.9 (≈ 10.4 µg/mL) | 15.7 (≈ 7.81 µg/mL) | 41.8 (≈ 20.8 µg/mL) | 10.5 (≈ 5.23 µg/mL) | 20.9 (≈ 10.4 µg/mL) | COc1cc(/C=C2\S/C(=N\c3nc(C45CC6CC(CC(C6)C4)C5)cs3)NC2=O)cc(OC)c1O | 20.9 (≈ 10.4 µg/mL) | 20.9 (≈ 10.4 µg/mL) | 20.9 (≈ 10.4 µg/mL) | 20.9 (≈ 10.4 µg/mL) | 15.7 (≈ 7.81 µg/mL) | 41.8 (≈ 20.8 µg/mL) | 41.8 (≈ 20.8 µg/mL) | 62.7 (≈ 31.2 µg/mL) | 15.7 (≈ 7.81 µg/mL) | 41.8 (≈ 20.8 µg/mL) | MFC [5]: 20.9 µM (≈ 10.4 µg/mL); MIC [6]: 5.2 µM (≈ 2.59 µg/mL); MFC [7]: 20.9 µM (≈ 10.4 µg/mL); MIC [24]: 10.5 µM (≈ 5.23 µg/mL); MFC [25]: 20.9 µM (≈ 10.4 µg/mL); MIC [26]: 5.2 µM (≈ 2.59 µg/mL); MFC [27]: 10.5 µM (≈ 5.23 µg/mL); MIC [28]: 10.5 µM (≈ 5.23 µg/mL); MFC [29]: 20.9 µM (≈ 10.4 µg/mL); MIC [30]: 10.5 µM (≈ 5.23 µg/mL); MIC [31]: 15.7 µM (≈ 7.81 µg/mL); MFC [32]: 20.9 µM (≈ 10.4 µg/mL)
2 | – | – | 248 (≈ 86.7 µg/mL) | 248 (≈ 86.7 µg/mL) | 248 (≈ 86.7 µg/mL) | 372 (≈ 130 µg/mL) | 744 (≈ 260 µg/mL) | 372 (≈ 130 µg/mL) | 248 (≈ 86.7 µg/mL) | 372 (≈ 130 µg/mL) | CC1(C)S[C@@H]2[C@H](NC(=O)[C@H](N)c3ccccc3)C(=O)N2[C@H]1C(=O)O [AMPICILLIN] | – | – | 372 (≈ 130 µg/mL) | 372 (≈ 130 µg/mL) | 372 (≈ 130 µg/mL) | 492 (≈ 172 µg/mL) | 1240 (≈ 433 µg/mL) | 492 (≈ 172 µg/mL) | 492 (≈ 172 µg/mL) | 744 (≈ 260 µg/mL) | –
3 | 17.2 (≈ 7.53 µg/mL) | 11.5 (≈ 5.03 µg/mL) | 17.2 (≈ 7.53 µg/mL) | 22.9 (≈ 10 µg/mL) | 17.2 (≈ 7.53 µg/mL) | 22.9 (≈ 10 µg/mL) | 22.9 (≈ 10 µg/mL) | 45.8 (≈ 20 µg/mL) | 11.5 (≈ 5.03 µg/mL) | 22.9 (≈ 10 µg/mL) | O=C1N/C(=N/c2nc(C34CC5CC(CC(C5)C3)C4)cs2)S/C1=C\c1ccc(O)cc1 | 22.9 (≈ 10 µg/mL) | 22.9 (≈ 10 µg/mL) | 22.9 (≈ 10 µg/mL) | 45.8 (≈ 20 µg/mL) | 45.8 (≈ 20 µg/mL) | 45.8 (≈ 20 µg/mL) | 45.8 (≈ 20 µg/mL) | 68.7 (≈ 30.1 µg/mL) | 17.2 (≈ 7.53 µg/mL) | 45.8 (≈ 20 µg/mL) | MFC [5]: 22.9 µM (≈ 10 µg/mL); MIC [6]: 11.5 µM (≈ 5.03 µg/mL); MFC [7]: 22.9 µM (≈ 10 µg/mL); MIC [24]: 17.2 µM (≈ 7.53 µg/mL); MFC [25]: 22.9 µM (≈ 10 µg/mL); MIC [26]: 17.2 µM (≈ 7.53 µg/mL); MFC [27]: 22.9 µM (≈ 10 µg/mL); MIC [28]: 11.5 µM (≈ 5.03 µg/mL); MFC [29]: 22.9 µM (≈ 10 µg/mL); MIC [30]: 11.5 µM (≈ 5.03 µg/mL); MIC [31]: 11.5 µM (≈ 5.03 µg/mL); MFC [32]: 22.9 µM (≈ 10 µg/mL)
4 | 16.4 (≈ 7.48 µg/mL) | 11 (≈ 5.02 µg/mL) | 21.9 (≈ 9.99 µg/mL) | 16.4 (≈ 7.48 µg/mL) | 21.9 (≈ 9.99 µg/mL) | 21.9 (≈ 9.99 µg/mL) | 21.9 (≈ 9.99 µg/mL) | 43.8 (≈ 20 µg/mL) | 21.9 (≈ 9.99 µg/mL) | 21.9 (≈ 9.99 µg/mL) | O=C1N/C(=N/c2nc(C34CC5CC(CC(C5)C3)C4)cs2)S/C1=C\c1ccccc1Cl | 21.9 (≈ 9.99 µg/mL) | 21.9 (≈ 9.99 µg/mL) | 43.8 (≈ 20 µg/mL) | 23.8 (≈ 10.9 µg/mL) | 43.8 (≈ 20 µg/mL) | 43.8 (≈ 20 µg/mL) | 43.8 (≈ 20 µg/mL) | 63.7 (≈ 29 µg/mL) | 43.8 (≈ 20 µg/mL) | 43.8 (≈ 20 µg/mL) | MFC [5]: 21.9 µM (≈ 9.99 µg/mL); MIC [6]: 11 µM (≈ 5.02 µg/mL); MFC [7]: 16.4 µM (≈ 7.48 µg/mL); MIC [24]: 21.9 µM (≈ 9.99 µg/mL); MFC [25]: 32.3 µM (≈ 14.7 µg/mL); MIC [26]: 11 µM (≈ 5.02 µg/mL); MFC [27]: 21.9 µM (≈ 9.99 µg/mL); MIC [28]: 11 µM (≈ 5.02 µg/mL); MFC [29]: 21.9 µM (≈ 9.99 µg/mL); MIC [30]: 11 µM (≈ 5.02 µg/mL); MIC [31]: 16.4 µM (≈ 7.48 µg/mL); MFC [32]: 21.9 µM (≈ 9.99 µg/mL)
